From ChEMBL document CHEMBL3588757, “Structure-based design, synthesis and biological testing of piperazine-linked bis-epipodophyllotoxin etoposide analogs” (Bioorg Med Chem, 2015)

What was measured:
SW-620 = test: Cytotoxicity against human SW620 cells assessed as cell growth at 50 uM by SRB assay; format: functional; conditions: read-out: Activity
MDA-MB-435 = test: Cytotoxicity against human MDA-MB-435 cells by SRB assay; format: functional
Procedure, shortened: (§1)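 NCI-60 panel screen; 5-dose testing giving GI50 per cell line, plus a single 10 µM one-dose test. Method details not given beyond the NCI screen.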

RPMI-8226 [1] = test: Cytotoxicity against human RPMI8226 cells assessed as cell growth at 0.005 uM by SRB assay; format: functional; conditions: read-out: Activity
SN12C = test: Cytotoxicity against human SN12C cells assessed as cell growth at 0.5 uM by SRB assay; format: functional; conditions: read-out: Activity
U-251 = test: Cytotoxicity against human U251 cells assessed as cell growth at 0.005 uM by SRB assay; format: functional; conditions: read-out: Activity
SNB-19 [2] = test: Cytotoxicity against human SNB19 cells assessed as cell growth at 0.5 uM by SRB assay; format: functional; conditions: read-out: Activity
MDA-MB-231 [3] = test: Cytotoxicity against human MDA-MB-231/ATCC cells by SRB assay; format: functional; procedure, shortened: as §1
MDA-MB-231 [4] = test: Cytotoxicity against human MDA-MB-231/ATCC cells assessed as cell growth at 0.5 uM by SRB assay; format: functional; conditions: read-out: Activity
RPMI-8226 [5] = test: Cytotoxicity against human RPMI8226 cells assessed as cell growth at 50 uM by SRB assay; format: functional; conditions: read-out: Activity
HOP-62 [6] = test: Cytotoxicity against human HOP62 cells assessed as cell growth at 0.5 uM by SRB assay; format: functional; conditions: read-out: Activity
Procedure, shortened: (§2)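 Measured in the NCI-60 human tumour cell line panel using five-dose testing. Growth was recorded at each dose for each cell line, and a GI50 was derived for each line.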

UACC-257 = test: Cytotoxicity against human UACC257 cells by SRB assay; format: functional; procedure, shortened: as §1
SK-MEL-28 = test: Cytotoxicity against human SK-MEL-28 cells assessed as cell growth at 0.005 uM by SRB assay; format: functional; conditions: read-out: Activity
SK-MEL-2 = test: Cytotoxicity against human SK-MEL-2 cells assessed as cell growth at 50 uM by SRB assay; format: functional; conditions: read-out: Activity
COLO 205 = test: Cytotoxicity against human COLO205 cells by SRB assay; format: functional
HOP-62 [7] = test: Cytotoxicity against human HOP62 cells assessed as cell growth at 0.05 uM by SRB assay; format: functional; conditions: read-out: Activity; procedure, shortened: as §2
MCF7 = test: Cytotoxicity against human MCF7 cells assessed as cell growth at 50 uM by SRB assay; format: functional; conditions: read-out: Activity
SR = test: Cytotoxicity against human SR cells assessed as cell growth at 50 uM by SRB assay; format: functional; conditions: read-out: Activity
SK-OV-3 = test: Cytotoxicity against human SKOV3 cells assessed as cell growth at 0.5 uM by SRB assay; format: functional; conditions: read-out: Activity
HL-60(TB) [8] = test: Cytotoxicity against human HL-60(TB) cells assessed as cell growth at 50 uM by SRB assay; format: functional; conditions: read-out: Activity; procedure, shortened: as §2
OVCAR-3 = test: Cytotoxicity against human OVCAR3 cells assessed as cell growth at 5 uM by SRB assay; format: functional; conditions: read-out: Activity
HCT-116 = test: Cytotoxicity against human HCT116 cells assessed as cell growth at 0.5 uM by SRB assay; format: functional; conditions: read-out: Activity; procedure, shortened: as §2
SNB-19 [9] = test: Cytotoxicity against human SNB19 cells assessed as cell growth at 0.05 uM by SRB assay; format: functional; conditions: read-out: Activity
NCI-H23 [10] = test: Cytotoxicity against human NCI-H23 cells assessed as cell growth at 0.005 uM by SRB assay; format: functional; conditions: read-out: Activity
CAKI-1 = test: Cytotoxicity against human Caki1 cells assessed as cell growth at 0.05 uM by SRB assay; format: functional; conditions: read-out: Activity
NCI-H23 [11] = test: Cytotoxicity against human NCI-H23 cells by SRB assay; format: functional; procedure, shortened: as §1
CCRF-CEM = test: Cytotoxicity against human CCRF-CEM cells assessed as cell growth at 0.005 uM by SRB assay; format: functional; conditions: read-out: Activity
SF-268 = test: Cytotoxicity against human SF268 cells assessed as cell growth at 0.05 uM by SRB assay; format: functional; conditions: read-out: Activity
SNB-75 = test: Cytotoxicity against human SNB75 cells assessed as cell growth at 50 uM by SRB assay; format: functional; conditions: read-out: Activity
HOP-62 [12] = test: Cytotoxicity against human HOP62 cells assessed as cell growth at 50 uM by SRB assay; format: functional; conditions: read-out: Activity; procedure, shortened: as §2
SF-539 [13] = test: Cytotoxicity against human SF539 cells assessed as cell growth at 5 uM by SRB assay; format: functional; conditions: read-out: Activity
[14] = Cytotoxicity against human NCI-ADR-RES cells assessed as cell growth at 0.005 uM by SRB assay; format: functional; conditions: read-out: Activity
[15] = Cytotoxicity against etoposide-resistant human K/VP.5 cells assessed as cell growth inhibition after 72 hrs by MTS assay; format: functional, cell-based; conditions: K/VP.5, 72 h
Procedure, shortened: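 K/VP.5 cells are a K562-derived subline, 26-fold etoposide-resistant, with decreased topoisomerase IIα mRNA and protein. Cells were grown in suspension in αMEM with 10% fetal calf serum. Drugs were given from DMSO stocks, with final DMSO typically 0.4% or less. Read-out was MTS absorbance after 72 h. Typically nine concentrations were run in duplicate on two days. IC50 came from a four-parameter logistic fit.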

ACHN = test: Cytotoxicity against human ACHN cells by SRB assay; format: functional
SF-539 [16] = test: Cytotoxicity against human SF539 cells assessed as cell growth at 0.05 uM by SRB assay; format: functional; conditions: read-out: Activity
A498 = test: Cytotoxicity against human A498 cells assessed as cell growth at 0.05 uM by SRB assay; format: functional; conditions: read-out: Activity
HL-60(TB) [17] = test: Cytotoxicity against human HL-60(TB) cells assessed as cell growth at 0.05 uM by SRB assay; format: functional; conditions: read-out: Activity; procedure, shortened: as §2
UO-31 = test: Cytotoxicity against human UO31 cells by SRB assay; format: functional; procedure, shortened: as §1
DU-145 = test: Cytotoxicity against human DU145 cells assessed as cell growth at 0.005 uM by SRB assay; format: functional; conditions: read-out: Activity
RXF 393 = test: Cytotoxicity against human RXF393 cells assessed as cell growth at 50 uM by SRB assay; format: functional; conditions: read-out: Activity
[18] = read-out: LC50 (the source's name)
[19] = read-out: pLC50 (the source's name) (converted)

COc1cc([C@@H]2c3cc4c(cc3[C@@H](NC(=O)CN3CCN(CCCCCCN5CCN(CC(=O)N[C@@H]6c7cc8c(cc7[C@@H](c7cc(OC)c(O)c(OC)c7)[C@H]7C(=O)OC[C@@H]76)OCO8)CC5)CC3)[C@H]3COC(=O)[C@H]23)OCO4)cc(OC)c1O
growth at 50 µM (SW-620): 4%
GI50 (MDA-MB-435; read-out: GI50): 7.52 µM
CC50 (MDA-MB-435; [18]): > 50 µM
TGI (MDA-MB-435; read-out: TGI): > 50 µM
GI50 (MDA-MB-435; read-out: pGI50 (converted)): 7.59 µM
CC50 (MDA-MB-435; [19]): > 50.1 µM
TGI (MDA-MB-435; read-out: pTGI (converted)): > 50.1 µM
growth at 0.005 µM (RPMI-8226 [1]): 102%
growth at 0.5 µM (SN12C): 78%
growth at 0.005 µM (U-251): 102%
growth at 0.5 µM (SNB-19 [2]): 66%
GI50 (MDA-MB-231 [3]; read-out: GI50): 13.6 µM
CC50 (MDA-MB-231 [3]; [18]): > 50 µM
TGI (MDA-MB-231 [3]; read-out: TGI): > 50 µM
GI50 (MDA-MB-231 [3]; read-out: pGI50 (converted)): 13.5 µM
CC50 (MDA-MB-231 [3]; [19]): > 50.1 µM
TGI (MDA-MB-231 [3]; read-out: pTGI (converted)): > 50.1 µM
growth at 0.5 µM (MDA-MB-231 [4]): 97%
growth at 50 µM (RPMI-8226 [5]): -13%
growth at 0.5 µM (HOP-62 [6]): 98%
GI50 (UACC-257; read-out: GI50): 18.9 µM
CC50 (UACC-257; [18]): > 50 µM
TGI (UACC-257; read-out: TGI): > 50 µM
GI50 (UACC-257; read-out: pGI50 (converted)): 19.1 µM
CC50 (UACC-257; [19]): > 50.1 µM
TGI (UACC-257; read-out: pTGI (converted)): > 50.1 µM
growth at 0.005 µM (SK-MEL-28): 100%
growth at 50 µM (SK-MEL-2): -15%
GI50 (COLO 205; read-out: GI50): 5.79 µM
CC50 (COLO 205; [18]): > 50 µM
TGI (COLO 205; read-out: TGI): 44.7 µM
GI50 (COLO 205; read-out: pGI50 (converted)): 5.75 µM
CC50 (COLO 205; [19]): > 50.1 µM
TGI (COLO 205; read-out: pTGI (converted)): 44.7 µM
growth at 0.05 µM (HOP-62 [7]): 96%
growth at 50 µM (MCF7): 7%
growth at 50 µM (SR): 1%
growth at 0.5 µM (SK-OV-3): 97%
growth at 50 µM (HL-60(TB) [8]): -1%
growth at 5 µM (OVCAR-3): 63%
growth at 0.5 µM (HCT-116): 60%
growth at 0.05 µM (SNB-19 [9]): 95%
growth at 0.005 µM (NCI-H23 [10]): 102%
growth at 0.05 µM (CAKI-1): 93%
GI50 (NCI-H23 [11]; read-out: GI50): 3.82 µM
CC50 (NCI-H23 [11]; [18]): > 50 µM
TGI (NCI-H23 [11]; read-out: TGI): 38.6 µM
GI50 (NCI-H23 [11]; read-out: pGI50 (converted)): 3.8 µM
CC50 (NCI-H23 [11]; [19]): > 50.1 µM
TGI (NCI-H23 [11]; read-out: pTGI (converted)): 38.9 µM
growth at 0.005 µM (CCRF-CEM): 102%
growth at 0.05 µM (SF-268): 100%
growth at 50 µM (SNB-75): -31%
growth at 50 µM (HOP-62 [12]): -22%
growth at 5 µM (SF-539 [13]): 12%
growth at 0.005 µM [14]: 104%
IC50 [15]: 0.88 µM
GI50 (ACHN; read-out: GI50): 22.3 µM
CC50 (ACHN; [18]): > 50 µM
TGI (ACHN; read-out: TGI): > 50 µM
GI50 (ACHN; read-out: pGI50 (converted)): 22.4 µM
CC50 (ACHN; [19]): > 50.1 µM
TGI (ACHN; read-out: pTGI (converted)): > 50.1 µM
growth at 0.05 µM (SF-539 [16]): 96%
growth at 0.05 µM (A498): 96%
growth at 0.05 µM (HL-60(TB) [17]): 114%
GI50 (UO-31; read-out: GI50): > 50 µM
CC50 (UO-31; [18]): > 50 µM
TGI (UO-31; read-out: TGI): > 50 µM
GI50 (UO-31; read-out: pGI50 (converted)): > 50.1 µM
CC50 (UO-31; [19]): > 50.1 µM
TGI (UO-31; read-out: pTGI (converted)): > 50.1 µM
growth at 0.005 µM (DU-145): 102%
growth at 50 µM (RXF 393): 7%
